Results published in paper PMC3778312 (British Journal of Cancer, 2013).

Legend:
[1] = Docetaxel plasma pharmacokinetics in patients; format: in vivo; conditions: human
[2] = Phase 1 safety monitoring of PX-866 with docetaxel; format: in vivo, human
Procedure, shortened: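 Open-label dose escalation in cohorts of 6–9 patients at 4, 6 or 8 mg oral daily test compound plus docetaxel 75 mg m−2 IV every 21 days, with dexamethasone premedication. All patients receiving ≥1 dose had vital signs, labs and exams; AEs were graded by NCI CTCAE v4.02. DLTs included related grade ≥3 events, febrile grade 3/4 neutropenia, platelets <25 000 per μl and ANC <500 per μl for >7 days.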

NSCLC = conditions: ref Roberts et al, 2004, Horstmann et al, 2005, Schuette et al; cited from earlier work
[3] = plasma, intravenous, 75 mg m^-2

CC(=O)O[C@@]12CO[C@@H]1C[C@H](O)[C@@]1(C)C(=O)[C@H](O)C3=C(C)[C@@H](OC(=O)[C@H](O)[C@@H](NC(=O)OC(C)(C)C)c4ccccc4)C[C@@](O)([C@@H](OC(=O)c4ccccc4)[C@H]21)C3(C)C [docetaxel]
exposure in the presence of PX-866 ([1]; in vivo): not affected | AUC(0-t) ([1]; plasma, intravenous): 851 ng·h/mL | MRT inf ([1]; plasma, intravenous): 13.9 h | Tmax ([1]; plasma, intravenous): 0.19 h | Vd ([1]; plasma, intravenous): 2690 L | clearance ([1]; plasma, intravenous): 2570 mL/min | AUC(0-t) [1, 3]: 1200 ng·h/mL | MRT inf [1, 3]: 15.2 h | Tmax [1, 3]: 0.19 h | Vd [1, 3]: 2990 L | clearance [1, 3]: 2390 mL/min | AUC(0-inf) ([1]; plasma, intravenous, AUCINF, C2D1 (with PX-866), mean, N=35, plasma): 1110 ng·h/mL | Cmax ([1]; plasma, intravenous, Cmax, C2D1 (with PX-866), mean, N=35, plasma): 539 ng/mL | half-life ([1]; plasma, intravenous, Half-life, C2D1 (with PX-866), mean, N=35, plasma): 13.1 h | patients requiring docetaxel dose reduction ([2]; 18 out of 43): 42% | SAE related to docetaxel: ataxia ([2]; PX-866 with docetaxel): 1 N | SAE related to docetaxel: febrile neutropenia ([2]; PX-866 with docetaxel): 1 N | SAE related to docetaxel: mental status changes ([2]; PX-866 with docetaxel): 1 N | SAE related to docetaxel: nausea ([2]; PX-866 with docetaxel): 2 N | SAE related to docetaxel: pneumonia ([2]; PX-866 with docetaxel): 1 N | SAE related to docetaxel: vomiting ([2]; PX-866 with docetaxel): 3 N | gastrointestinal disorders, docetaxel-related ([2]; PX-866 with docetaxel, 43 patients): 79.1% | Grade 3/4 AE related to docetaxel: anaemia ([2]; PX-866 with docetaxel, N=43): 2 N | Grade 3/4 AE related to docetaxel: diarrhoea ([2]; PX-866 with docetaxel, N=43): 3 N | Grade 3/4 AE related to docetaxel: leucopenia ([2]; PX-866 with docetaxel, N=43): 4 N | Grade 3/4 AE related to docetaxel: nausea ([2]; PX-866 with docetaxel, N=43): 2 N | Grade 3/4 AE related to docetaxel: vomiting ([2]; PX-866 with docetaxel, N=43): 3 N | patients in whom docetaxel was discontinued due to toxicity ([2]; after SD or better with combination, continued single-agent PX-866): eight | patients requiring docetaxel dose reduction due to neutropenia ([2]; of 18 with dose reduction): Fourteen | PR rate, second-line docetaxel in NSCLC (NSCLC): 13% | PR−SD rate, second-line docetaxel in NSCLC (NSCLC): 50%
